TRPC4 agonist: activators of mouse TRPC4 channel, primary screen, Fluo4 calcium, HEK293 TRPC4beta/mu-opioid cells. AID 2237, 2010. B-score at 10 µM. Fluo4 calcium fluorescence; hits give high values. hit rate 0.49% among 310,000;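 active = B-score above 5 SD of library B-scores, and initial fluorescence ratio not above library mean plus 5 SD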;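 note: positive B-score marks a calcium rise read as TRPC4 activation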
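Test system: HEK293 cells stably co-expressing mouse TRPC4beta and mu-opioid receptor | Schedule: Fluo4 dye loading 45 min at room temperature, 110 s recording | Measured by: Kinetic Fluo4 calcium fluorescence, 5 s baseline at 1 Hz | Evaluation: B score of integrated ratio | Controls: Buffer (low) and maximal DAMGO (high)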
TRPC4 block: inhibitors of mouse TRPC4 channel, primary screen, Fluo4 calcium, HEK293 TRPC4beta/mu-opioid cells; DAMGO-evoked Fluo4 calcium flux; hits give low values; hit rate 0.39% among 300,000; AID 2247, 2010; Short transient receptor potential channel 4 (Mus musculus), Q9QUQ5; B-score at 10 µM;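 active = B-score over 3 SD under the library average, no early fluorescence shift, positive overall ratio signal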
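Assay system: TRPC4beta/mu-opioid receptor HEK293 cell line; compound dosing: single concentration per test compound; detection: Fluo4 Ca2+ flux fluorescence; evaluation: per-well B score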
TRPC6 inhibitor: mouse TRPC6 channel inhibitors, primary screen, cell-based, HEK293, membrane potential dye | AID 2553, 2010 | Short transient receptor potential channel 6 (Mus musculus), Q61143 | hit rate 1.1% among 310,000 | ACh-evoked depolarization; hits give low values | B-score at 10 µM;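 active = B-score under library mean minus 3 SD, initial fluorescence not abnormally high, positive integrated signal ratio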;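 note: B-score derived from integrated fluorescence ratio over the kinetic read; more negative B-score means stronger inhibition of depolarization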
TRPC4 potent: positive allosteric modulators of TRPC4, primary screen, cell-based, mouse TRPC4beta, HEK293 mu-opioid, Fluo-4 calcium; Short transient receptor potential channel 4 (Mus musculus), Q9QUQ5; DAMGO EC20, Fluo-4 Ca2+ flux; hits give high values; B-score at 10 µM; hit rate 0.42% among 310,000; AID 2227, 2009;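 active = B-score of calcium response area above 5 SD of library B-scores, with initial fluorescence ratio within 5 SD of library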
TRPC6 act: mouse TRPC6 channel activators, primary screen, cell-based, HEK293, membrane potential dye | hit rate 0.13% among 310,000 | HEK293-TRPC6 membrane potential dye fluorescence; hits give high values | B-score at 10 µM;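 active = B-score of the integrated fluorescence ratio above library mean plus 3 SD, and starting fluorescence ratio within library mean plus 5 SD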;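 note: higher score means more depolarization so channel activation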
Numbers stand for hits; 0 = inactive. In the library only some 2.3% were active in any assay of this set; here they are far more common.

SMILES	TRPC4 agonist	TRPC4 block	TRPC6 inhibitor	TRPC4 potent	TRPC6 act
CCn1c(SCC(=O)N2CCC(C)CC2)nc2c(c1=O)SCC2	0	0	0	0	0
Oc1ccc(-c2cn3ccccc3n2)cc1O	0	0	0	0	0
Cc1cccc(N2CCN(C(=O)C3(S(=O)(=O)c4ccc(Cl)cc4)CC3)CC2)c1C	0	0	0	19	0
Cc1ccc(C)c(N(CC(=O)NC2CCCC2)C(=O)c2csnn2)c1	70	-10	0	0	0
Cn1/c(=N/NC(=O)c2ccccc2Br)sc2ccccc21	0	0	0	0	0
O=C(c1ccco1)N1N=C(C2CCCCC2)CC1(O)C(F)(F)F (stereo not given)	0	0	0	0	0
Cc1cc(C)c(C)c(OCCCOc2cccc3cccnc23)c1	0	0	0	19	0
CCOc1ccc(-c2c(C(=O)N/N=C/c3ccc(OC(C)C)cc3)nnn2-c2nonc2N)cc1	0	0	0	0	0
COc1cc(S(=O)(=O)N2CCC(N3CCCCC3)CC2)ccc1-n1cnnn1	0	0	0	17	0
Cc1ccccc1-n1nc(-c2cccnc2)cc1C(=O)NN	0	0	0	0	0
CC(Oc1ccc(C(=O)c2ccccc2)cc1)C(=O)Nc1ccc(S(N)(=O)=O)cc1 (stereo not given)	58	0	0	0	0
CCOC(=O)c1c(NC(=O)COC(=O)c2ccc(O)cc2)sc(C(=O)N(C)C)c1C	0	0	0	0	0
O=S(=O)(Nc1ccc(F)cc1)c1ccc(NS(=O)(=O)c2cccs2)cc1	0	0	0	11	0
Cn1c(=O)c2c(nc(CN3CCc4ccccc4C3)n2Cc2cccc(Cl)c2)n(C)c1=O	0	0	0	73	0
OCC(Cc1ccccc1)NCc1ccccc1C(F)(F)F (stereo not given)	0	-6	0	0	0
c1ccc(NC2=Nc3cccc4cccc2c34)cc1	0	0	0	0	0
CC(C)Oc1ccc(CSC(=N)N)cc1	0	0	0	0	0
O=C(Cn1c(NCCCO)nc2ccccc21)c1ccc(Br)cc1	0	-7	0	0	0
CCN(c1nc(N)c(C(=O)N=C(N)N)nc1Cl)C(C)C	100	0	0	0	0
CN(C)c1ccc(C(C(=O)NCC2CCCO2)N(Cc2ccccc2)C(=O)c2snc(C(N)=O)c2N)cc1 (stereo not given)	0	0	0	0	0
OCC1(CC2CCCCO2)CCN(Cc2nc3ccccc3[nH]2)CC1 (stereo not given)	110	-8	0	0	0
Cc1ccc2[nH]c(C(=O)NCCN3CCCC3)cc2c1	56	0	0	0	0
COC(=O)c1cc([N+](=O)[O-])ccc1N1CCN(Cc2ccccc2)CC1	0	0	0	11	0
COc1ccc(C2(c3ccc(O)cc3O)CC(c3ccccc3Cl)NC(=S)N2)cc1 (stereo not given)	0	0	0	11	0
O=C1CCC/C(=N\NC(=O)COc2ccc(Cl)cc2)C1	0	0	0	0	0
SMILES	TRPC4 agonist	TRPC4 block	TRPC6 inhibitor	TRPC4 potent	TRPC6 act
CCCN(CCC)C(=O)Cc1coc2ccc3ccccc3c12	0	0	0	10	0
O=S(=O)(Nc1ccc(Br)cn1)c1ccc2ccccc2c1	0	0	0	0	0
CC(C)N(CC(N)=O)C(=O)Cc1coc2cc3c(cc12)CCC3	0	0	0	13	0
COc1cccc(OC)c1CNC(=O)C1CCC(=O)N(CC2CCCCC2)C1 (stereo not given)	0	0	0	0	0
O=S(=O)(c1ccccc1)c1ccc(N2CCCCCC2)cc1	0	0	0	0	0
COc1ccc(C2CC(=O)c3cnn(-c4nc(C)cc(C)n4)c3C2)cc1 (stereo not given)	0	0	0	0	0
Cc1ccc(C)c(-n2cc(CNCCc3cnccn3)c(-c3ccccc3)n2)c1	108	0	0	0	0
COc1ccc(C(CNC(=S)NCc2ccccc2)N2CCCC2)cc1 (stereo not given)	0	-6	0	0	0
CC1(C)Cc2nc3oc4c(=O)n(CC(=O)Nc5ccccc5)cnc4c3cc2CO1	0	-6	0	0	0
CC(C)C(=O)N1CCN(c2nc(-c3ccccc3)c3c(c2C#N)CCCC3)CC1	0	0	0	14	0
COc1ccccc1NC(=O)Nc1cc(NC(=O)Nc2ccccc2OC)c(C)nc1C	0	0	0	0	0

Source: PubChem BioAssay
